Reference: ChEMBL document CHEMBL1153931
Converted amounts (≈) assume the structure as drawn.

Legend:
Bacillus anthracis = experiment: Antibacterial activity against Bacillus anthracis Sterne; assay type: functional
[1] = target: T1, NH(3)-dependent NAD(+) synthetase (Bacillus anthracis, UniProt Q81RP3); experiment: Inhibition of Bacillus anthracis NAD synthetase
T1 sequence (Q81RP3 whole entry): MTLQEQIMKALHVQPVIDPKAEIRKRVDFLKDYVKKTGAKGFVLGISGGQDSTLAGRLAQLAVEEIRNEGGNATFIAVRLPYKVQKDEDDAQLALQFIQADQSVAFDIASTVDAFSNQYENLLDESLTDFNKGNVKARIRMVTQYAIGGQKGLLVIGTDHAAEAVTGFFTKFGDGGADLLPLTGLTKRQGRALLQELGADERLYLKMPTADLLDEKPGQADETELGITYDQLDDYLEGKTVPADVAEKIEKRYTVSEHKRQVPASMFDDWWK
How it was run: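 Purified B. anthracis NADs (6 μg/ml) in 60 mM HEPPS pH 8.5 with 0.5 mM NH4Cl, 20 mM KCl, 10 mM MgCl2, 0.1 mM NaAD, 2.5% DMSO and 0.3% BOG. Started with 0.2 mM ATP, quenched with guanidine-HCl after 10 min. Compounds tested 600 to 0.6 μM in doubling dilutions. NAD measured by reverse-phase HPLC peak height. IC50 is the average of duplicate runs.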

COc1ccc(Oc2ccc([N+](=O)[O-])cc2C(=O)Nc2ccc(S(N)(=O)=O)cc2)cc1
MIC (Bacillus anthracis): > 240 µM

O=C(CCC(=O)Nc1ccc(Nc2ccccc2)cc1)Nc1ccc(Nc2ccccc2)cc1
MIC (Bacillus anthracis): > 222 µM

Cc1cc(C)c2oc(-c3cccc(NC(=O)/C=C/c4cccc([N+](=O)[O-])c4)c3)nc2c1
MIC (Bacillus anthracis): > 240 µM

O=C(Nc1cccc(/N=C/c2cc([N+](=O)[O-])ccc2O)c1)c1cccc(Br)c1
MIC (Bacillus anthracis): > 227 µM

O=C(Nc1cccc(/N=C/c2cc([N+](=O)[O-])ccc2O)c1)c1ccc(Cl)cc1Cl
MIC (Bacillus anthracis): > 232 µM

COc1cccc(NC(=O)Nc2nnc(COc3ccc([N+](=O)[O-])cc3)s2)c1
MIC (Bacillus anthracis): > 240 µM

NC(=O)c1c(NC(=S)NC(=O)c2cccc([N+](=O)[O-])c2)sc2c1CCCC2
IC50 [1]: 186 µM | MIC (Bacillus anthracis): > 240 µM

NC(=O)c1ccc(NC(=O)c2ccc(Oc3ccc([N+](=O)[O-])cc3Cl)cc2)cc1
MIC (Bacillus anthracis): > 240 µM

N/C(=N\OC(=O)c1ccc(Cl)c(Cl)c1)c1cccc(CSc2ccccn2)c1
MIC (Bacillus anthracis): > 240 µM

O=C(Cn1nnc(N2CCOCC2)n1)N/N=C/c1ccc(-c2cccc([N+](=O)[O-])c2)o1
IC50 [1]: 109 µM | MIC (Bacillus anthracis): > 240 µM

COc1ccc(NC(=O)Nc2cccc(NC(=O)Nc3ccc(OC)cc3)c2F)cc1
MIC (Bacillus anthracis): > 240 µM

COc1ccc(NC(=O)Nc2ccc(Oc3ncnc4cc(Cl)ccc34)nc2)cc1OC1CCCC1
MIC (Bacillus anthracis): > 240 µM

O=C(Nc1cccc(Oc2ccc3c(c2)C(=O)N(c2ccccc2)C3=O)c1)c1cccc([N+](=O)[O-])c1
MIC (Bacillus anthracis): > 240 µM

O=C(Nc1cccc(C(=O)Nc2cccc3ccccc23)c1)c1cccc([N+](=O)[O-])c1
MIC (Bacillus anthracis): > 240 µM

COc1ccccc1NC(=O)NC(=O)c1ccc(-c2csnn2)cc1
MIC (Bacillus anthracis): > 240 µM

COc1ccc(Br)c(-c2nnc(-c3ccccc3NC(=O)NC(=O)c3ccccc3Cl)o2)c1
IC50 [1]: 220 µM | MIC (Bacillus anthracis): > 240 µM

Cc1cc(-c2nnc(CSc3nnc(NC(=O)c4ccc(F)c(Cl)c4)s3)o2)ccc1[N+](=O)[O-]
MIC (Bacillus anthracis): > 240 µM

COc1ccccc1NC(=O)COc1ccc(/C=C(/C#N)c2nc3ccccc3[nH]2)cc1
MIC (Bacillus anthracis): > 240 µM

Cc1c(NC(=O)c2ccc(N3CCCC3)c([N+](=O)[O-])c2)cccc1-c1nc2ccccc2[nH]1
MIC (Bacillus anthracis): > 240 µM

COc1ccc(CCNC(=O)NCc2cccc(CNC(=O)NCCc3ccc(OC)cc3)c2)cc1
MIC (Bacillus anthracis): > 204 µM

O=C(Nc1ccc([N+](=O)[O-])cc1)Nc1ccc(S(=O)(=O)Nc2ccc(Cl)c(Cl)c2)cc1
MIC (Bacillus anthracis): 1.9 µM (≈ 0.915 µg/mL)

CCc1ccc(S(=O)(=O)Nc2c([N+](=O)[O-])ccc3ccccc23)cc1
MIC (Bacillus anthracis): 3.8 µM (≈ 1.35 µg/mL)

O=C1C=C(Nc2ccccc2C(=O)O)C(=O)C=C1Nc1ccccc1C(=O)O
MIC (Bacillus anthracis): > 264 µM

O=C(Cn1cc(/C=C/c2[nH]c(=O)[nH]c(=O)c2[N+](=O)[O-])c2ccccc21)Nc1ccc(F)cc1
MIC (Bacillus anthracis): > 223 µM

O=C(Nc1ccc([N+](=O)[O-])cc1)c1ccc(-c2nnc(-c3ccccc3)o2)cc1
MIC (Bacillus anthracis): > 259 µM

O=C(Nc1ccc(S(=O)(=O)Nc2ncccn2)cc1)Nc1ccc(Cl)c(Cl)c1
MIC (Bacillus anthracis): 15 µM (≈ 6.57 µg/mL)

O=[N+]([O-])c1ccc(O)c(/C=N/c2cccc(O)c2)c1
MIC (Bacillus anthracis): > 387 µM

N#C/C(=C\c1ccccc1[N+](=O)[O-])C(=O)c1ccccc1
IC50 [1]: 51 µM | MIC (Bacillus anthracis): 120 µM (≈ 33.4 µg/mL)

O=C(COC(=O)c1ccc(NC(=O)c2ccc([N+](=O)[O-])cc2)cc1)c1ccc(F)cc1
MIC (Bacillus anthracis): > 237 µM

O=C(Nc1ccc2oc(-c3cc(Br)ccc3Cl)nc2c1)c1cccc([N+](=O)[O-])c1
MIC (Bacillus anthracis): > 240 µM

O=C(Nc1ccc(Cc2ccc(NC(=O)c3ccc4c(c3)OCO4)cc2)cc1)c1ccc2c(c1)OCO2
MIC (Bacillus anthracis): > 240 µM

O=[N+]([O-])c1ccc(-c2cnc(N/N=C/c3cccc([N+](=O)[O-])c3)nc2)cc1
MIC (Bacillus anthracis): > 274 µM

CCOC(=O)C1=C(Nc2cccc3ccccc23)S/C(=C\c2ccc([N+](=O)[O-])cc2)C1=O
MIC (Bacillus anthracis): > 224 µM

Nc1ncnc(Nc2ccc(Cl)cc2C(=O)c2ccccc2Cl)c1[N+](=O)[O-]
MIC (Bacillus anthracis): > 247 µM

O=C(Nc1ccccc1)Nc1ccc(NC(=O)c2ccc(NC(=O)Nc3ccccc3)cc2)cc1
MIC (Bacillus anthracis): > 240 µM

Cc1onc(-c2ccccc2)c1NC(=O)Nc1ccc(Oc2ncnc3cc(Cl)ccc23)nc1
MIC (Bacillus anthracis): > 240 µM

O=C(NC(=S)Nc1cc(-c2nc3ccccc3[nH]2)ccc1Cl)c1ccccc1[N+](=O)[O-]
MIC (Bacillus anthracis): > 240 µM

Cc1ccc(C(=O)Nc2cccc(-c3nc4ccccc4[nH]3)c2)cc1
MIC (Bacillus anthracis): > 240 µM

Nc1c(C(=O)c2ccc([N+](=O)[O-])cc2)sc(Nc2ccccc2)c1-c1nc2ccccc2[nH]1
MIC (Bacillus anthracis): > 240 µM

O=C(Nc1ccc(/N=N/c2ccccc2)cc1)c1ccc([N+](=O)[O-])cc1
MIC (Bacillus anthracis): > 240 µM

Cc1ccc(-c2nc3cc(Cl)ccc3o2)cc1CC(=O)c1cc([N+](=O)[O-])c(C)c([N+](=O)[O-])c1
MIC (Bacillus anthracis): > 240 µM

O=C(CSc1nc(Nc2ccccc2)nc(N2CCOCC2)n1)Nc1ccc([N+](=O)[O-])cc1O
MIC (Bacillus anthracis): 15 µM (≈ 7.25 µg/mL)

NC(=O)c1ccc(/N=C/c2cc([N+](=O)[O-])ccc2Cl)cc1
MIC (Bacillus anthracis): > 329 µM
